Results gathered from unrelated publications.
Protocols differ between the studies behind these lines.
Organism: Mycobacterium tuberculosis
Read-out: microbial growth

Compound | assay | test system | setting | MIC
NNC(=O)c1ccncc1 | – | H37RV | – | > 13.7 µg/mL
Cc1c(Cc2ccc(Cl)cc2)c(=O)n2c([nH]c3ccccc32)c1C#N | broth dilution | H37RV | – | 1 µg/mL
CC[C@H]1OC(=O)[C@H](C)[C@@H](O[C@H]2C[C@@](C)(OC)[C@@H](O)[C@H](C)O2)[C@H](C)[C@@H](O[C@@H]2O[C@H](C)C[C@H](N(C)C)[C@H]2O)[C@](C)(OC)C[C@@H](C)C(=O)[C@H](C)[C@@H](O)[C@]1(C)O | resazurin | H37RA | 14 days | 8 µg/mL
Cc1ccc(C)n1-c1ccc(-c2nnc(S)s2)cc1 | broth dilution | H37RV | 21 days | 1 µg/mL
O=C(CNS(=O)(=O)c1ccc([N+](=O)[O-])cc1)N1CCN(C(c2ccc(F)cc2)c2ccc(F)cc2)CC1 | – | ATCC27294 H37RV | – | 25 µg/mL
COC(=O)c1cc(-c2cccc(NC(=O)Nc3ccccc3F)c2)on1 | – | ATCC27294 H37RV | 7 days | 2 µg/mL
Nc1ncnc2c1ncn2[C@@H]1O[C@H](COS(N)(=O)=O)[C@@H](O)[C@H]1O | – | H37RV | – | 0.16 µg/mL
CCCCCCC/C=C\[C@H](O)C#CC#C[C@@H](O)CC | resazurin | ATCC35801 ERDMAN | 7 days | 49.5 µg/mL
COc1nc2ccc(Br)cc2cc1[C@@H](c1ccccc1)[C@@](O)(CCN(C)C)c1cccc2ccccc12 | resazurin | H37RV | 7 days | 0.17 µM
OCN(CO)c1nc(N(CO)CO)nc(N(CO)CO)n1 | – | H37RV | 7 days | 8 to 16 µg/mL
C[C@@H](O)[C@H]1C(=O)N2C(C(=O)O)=C(SCCN=CN)C[C@H]12 | resazurin | H37RA | 14 days | 16 µg/mL
NNC(=O)c1ccncc1 | – | THP-1, H37RV | – | 0.22 µM
NNC(=O)c1ccncc1 | – | H37RV | 5 days | 0.3 µM
COC(=O)c1cc(-c2cccc(NC(=O)Nc3ccc(C)cc3)c2)on1 | – | ATCC27294 H37RV | 7 days | 0.5 µg/mL
CO[C@H]1/C=C/O[C@@]2(C)Oc3c(C)c(O)c4c(O)c(c(/C=N/N5CCN(C)CC5)c(O)c4c3C2=O)NC(=O)/C(C)=C\C=C\[C@H](C)[C@H](O)[C@@H](C)[C@@H](O)[C@@H](C)[C@H](OC(C)=O)[C@@H]1C | resazurin | H37RV | 7 days | 0.061 µM
N#Cc1cc(C(F)(F)F)cc2c(=O)nc(N3CCN(CC4COC4)CC3)sc12 | resazurin | H37RV | – | > 2 µM
O=C1C(=NNc2nc(-c3ccccc3)cs2)C(N=Cc2ccccc2)=NN1c1ccccc1 | resazurin | H37RV | 5 days | 13.9 µM
NNC(=O)c1ccncc1 | broth dilution | H37RV | 21 days | 0.25 µg/mL
COC(=O)c1cc(-c2ccc(OC)c(NC(=O)Nc3ccc(Cl)c(Cl)c3)c2)on1 | – | ATCC27294 H37RV | 7 days | 8 µg/mL
O=C(NC(=O)c1cc2c(F)cc(F)cc2[nH]1)c1cccc(Cl)c1 | resazurin | H37RV | – | > 96 µM
CCC1CCC2(CC1)SCC(=O)N2NC(=O)c1[nH]c2ccc(Cl)cc2c1-c1ccccc1 (stereo not drawn) | – | ATCC27294 H37RV | – | 250 µM

Compound | assay | test system | setting | MIC
COc1cccc(C=NC2=NN(c3ccccc3)C(=O)C2=NNc2nc(-c3ccccc3)cs2)c1 | resazurin | H37RV | – | 12.5 µg/mL
COc1ccc2cc1Oc1cc(ccc1OC)CCC(N[C@H]1CCCc3ccccc31)CCCC2 (stereo partly drawn) | broth dilution | H37RV | – | > 100 µg/mL
COC(=O)c1cc(-c2cccc(NC(=S)Nc3ccc(OC)cc3)c2)on1 | – | ATCC27294 H37RV | 7 days | 2 µg/mL
c1ccc(-c2nc3cc(Nc4nccn4-c4cc(NC5CCCC5)ncn4)ccc3[nH]2)cc1 | – | W4 | – | > 20 µM
COc1ccc(Cc2c(C)c(C#N)c3[nH]c4ccccc4n3c2=O)cc1 | broth dilution | H37RV | – | 0.25 µg/mL
N#Cc1cc(C(F)(F)F)cc2c(=O)nc(N3CCN(CC4CCC4)CC3)sc12 | resazurin | H37RV | – | > 2 µM
NNC(=O)c1ccncc1 | – | ATCC27294 H37RV | – | 0.05 µg/mL
COC(=O)c1cc(-c2cccc(NC(=O)Nc3ccccc3C)c2)on1 | – | ATCC27294 H37RV | 7 days | 2 µg/mL
Cc1ccc(C)n1-c1ccc(C(=O)NNC=O)cc1 | broth dilution | H37RV | 21 days | 4 µg/mL
COC(=O)c1cc(-c2cccc(NC(=O)Nc3cccc(C(F)(F)F)c3)c2)on1 | – | ATCC27294 H37RV | 7 days | 2 µg/mL
CC1CC(C)(C)CC2(C1)SC(C)C(=O)N2NC(=O)c1[nH]c2ccc(Cl)cc2c1-c1ccccc1 (stereo not drawn) | – | ATCC27294 H37RV | – | 1000 µM
CC1=NN(CNc2ccccn2)C(=O)C1=NNn1c(-c2ccccc2)nc2ccccc2c1=O | resazurin | H37RV | – | 110 µM
Cc1ccn2c(C(=O)NCc3cccc(S(F)(F)(F)(F)F)c3)c(C)nc2c1 | – | H37RV | 5 days | 0.65 µM
COC(=O)c1cc(-c2cccc(NC(=S)Nc3ccc(C#N)cc3)c2)on1 | – | ATCC27294 H37RV | 7 days | 2 µg/mL
Cc1cc(N)c2ccccc2[n+]1CCCCCCCCCC[n+]1c(C)cc(N)c2ccccc21 | broth dilution | – | – | 1.2 µg/mL
C[C@H]1c2cccc(O)c2C(=O)C2=C(O)[C@]3(O)C(=O)C(C(N)=O)=C(O)[C@@H](N(C)C)[C@@H]3[C@@H](O)[C@@H]21 | resazurin | H37RA | 14 days | 1 µg/mL
O=C1C(=NNc2nc(-c3ccccc3)cs2)C(N=Cc2cccc(Cl)c2)=NN1c1ccccc1 | resazurin | H37RV | 5 days | 12.9 µM
O=[N+]([O-])c1ccc(/C(O)=C/C(=S)S)cc1 | – | ATCC27294 H37RV | 8 days | 7.8 µg/mL
CCc1nc2ccc(Cl)cn2c1C(=O)NCc1cccc(S(F)(F)(F)(F)F)c1 | – | H37RV | 5 days | 0.28 µM
CO[C@H]1/C=C/O[C@@]2(C)Oc3c(C)c(O)c4c(O)c(c(/C=N/N5CCN(C)CC5)c(O)c4c3C2=O)NC(=O)/C(C)=C\C=C\[C@H](C)[C@H](O)[C@@H](C)[C@@H](O)[C@@H](C)[C@H](OC(C)=O)[C@@H]1C | – | ATCC27294 H37RV | 7 days | 0.03 µg/mL
CC1CCCC2(C1)SCC(=O)N2NC(=O)c1[nH]c2ccc(Cl)cc2c1-c1ccccc1 (stereo not drawn) | – | ATCC27294 H37RV | – | 16 µM
